{"source": "ChEMBL document CHEMBL3351588", "about": "“Design, synthesis and biological evaluation of N-alkyl or aryl substituted isoindigo derivatives as potential dual cyclin-dependent kinase 2 (CDK2)/glycogen synthase kinase 3β (GSK-3β) phosphorylation inhibitors” (Eur J Med Chem, 2014)", "key": {"K562 [1]": {"tested_on": "K562", "test": "Induction of apoptosis in human K562 cells assessed as early apoptotic cells level at 10 uM after 24 hrs by Annexin V-FITC/propidium iodide staining based flow cytometry (reference value: […])", "format": "functional"}, "K562 [2]": {"tested_on": "K562", "test": "Induction of apoptosis in human K562 cells assessed as late apoptotic cells level at 30 uM after 24 hrs by Annexin V-FITC/propidium iodide staining based flow cytometry (reference value: 0.79%)", "format": "functional", "how_it_was_run": "(§1)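 K562 cells exposed for 24 h or 48 h to 0, 5.0, 10.0, 15.0, 20.0 or 30.0 µM; vehicle DMSO 0.5% v/v. Cells stained with FITC-Annexin V, then counterstained with PI, and analysed by FACScan flow cytometry. Quadrants: Annexin V−/PI− viable; Annexin V+/PI− early apoptotic; Annexin V+/PI+ late apoptotic/necrotic.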"}, "K562 [3]": {"tested_on": "K562", "test": "Induction of cell cycle arrest in human K562 cells assessed as accumulation at S phase at 10 uM after 24 hrs by propidium iodide staining based flow cytometry (reference value: 44.90%)", "format": "functional"}, "K562 [4]": {"tested_on": "K562", "test": "Induction of cell cycle arrest in human K562 cells assessed as reduction in accumulation at G2/M phase after 24 hrs by propidium iodide staining based flow cytometry", "format": "functional"}, "K562 [5]": {"tested_on": "K562", "test": "Induction of apoptosis in human K562 cells assessed as necrotic cells level at 5 uM after 48 hrs by Annexin V-FITC/propidium iodide staining based flow cytometry (reference value: 0.01%)", "format": "functional", "how_it_was_run": "as §1"}, "K562 [6]": {"tested_on": "K562", "test": "Induction of apoptosis in human K562 cells assessed as early apoptotic cells level at 10 uM after 48 hrs by Annexin V-FITC/propidium iodide staining based flow cytometry (reference value: 0.24%)", "format": "functional", "how_it_was_run": "as §1"}, "K562 [7]": {"tested_on": "K562", "test": "Induction of apoptosis in human K562 cells assessed as late apoptotic cells level at 5 uM after 48 hrs by Annexin V-FITC/propidium iodide staining based flow cytometry (reference value: 0.54%)", "format": "functional", "how_it_was_run": "as §1"}, "K562 [8]": {"tested_on": "K562", "test": "Induction of cell cycle arrest in human K562 cells assessed as accumulation at G0/G1 phase at 5 uM after 24 hrs by propidium iodide staining based flow cytometry (reference value: 36.14%)", "format": "functional"}, "K562 [9]": {"tested_on": "K562", "test": "Induction of apoptosis in human K562 cells assessed as late apoptotic cells level at 10 uM after 24 hrs by Annexin V-FITC/propidium iodide staining based flow cytometry (reference value: 0.79%)", "format": "functional", "how_it_was_run": "as §1"}, "K562 [10]": {"tested_on": "K562", "test": "Induction of apoptosis in human K562 cells assessed as necrotic cells level at 10 uM after 24 hrs by Annexin V-FITC/propidium iodide staining based flow cytometry (reference value: 0.0%)", "format": "functional", "how_it_was_run": "as §1"}, "K562 [11]": {"tested_on": "K562", "test": "Induction of apoptosis in human K562 cells assessed as late apoptotic cells level at 5 uM after 24 hrs by Annexin V-FITC/propidium iodide staining based flow cytometry (reference value: 0.79%)", "format": "functional", "how_it_was_run": "as §1"}, "K562 [12]": {"tested_on": "K562", "test": "Induction of apoptosis in human K562 cells assessed as viable cells level at 20 uM after 48 hrs by Annexin V-FITC/propidium iodide staining based flow cytometry (reference value: 99.21%)", "format": "functional", "how_it_was_run": "as §1"}, "K562 [13]": {"tested_on": "K562", "test": "Induction of apoptosis in human K562 cells assessed as viable cells level at 15 uM after 48 hrs by Annexin V-FITC/propidium iodide staining based flow cytometry (reference value: 99.21%)", "format": "functional", "how_it_was_run": "as §1"}, "K562 [14]": {"tested_on": "K562", "test": "Induction of apoptosis in human K562 cells assessed as necrotic cells level at 30 uM after 24 hrs by Annexin V-FITC/propidium iodide staining based flow cytometry (reference value: 0.0%)", "format": "functional", "how_it_was_run": "as §1"}, "K562 [15]": {"tested_on": "K562", "test": "Induction of necrosis in human K562 cells after 48 hrs by Annexin V-FITC/propidium iodide staining based flow cytometry", "format": "functional, cell-based"}, "K562 [16]": {"tested_on": "K562", "test": "Induction of apoptosis in human K562 cells assessed as late apoptotic cells level at 20 uM after 48 hrs by Annexin V-FITC/propidium iodide staining based flow cytometry (reference value: 0.54%)", "format": "functional", "how_it_was_run": "as §1"}, "K562 [17]": {"tested_on": "K562", "test": "Induction of apoptosis in human K562 cells assessed as late apoptotic cells level at 30 uM after 48 hrs by Annexin V-FITC/propidium iodide staining based flow cytometry (reference value: 0.54%)", "format": "functional", "how_it_was_run": "as §1"}, "K562 [18]": {"tested_on": "K562", "test": "Induction of cell cycle arrest in human K562 cells assessed as accumulation at S phase at 20 uM after 24 hrs by propidium iodide staining based flow cytometry (reference value: 44.90%)", "format": "functional"}, "L1210": {"tested_on": "L1210", "test": "Cytotoxicity against mouse L1210 cells after 48 hrs by SRB assay", "format": "functional, cell-based", "conditions": "L1210, 48 h", "how_it_was_run": "(§2)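 Cells seeded at 5 × 10³ per well and allowed to attach for 12 h, then exposed to a range of drug concentrations in their own medium for 48 h. Fixed with ice-cold TCA for 1 h at 4 °C, washed, then stained with 0.4% SRB for 30 min at room temperature. IC50 is the mean of three independent experiments.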"}, "K562 [19]": {"tested_on": "K562", "test": "Induction of apoptosis in human K562 cells assessed as early apoptotic cells level at 20 uM after 48 hrs by Annexin V-FITC/propidium iodide staining based flow cytometry (reference value: 0.24%)", "format": "functional", "how_it_was_run": "as §1"}, "[20]": {"molecular_target": "Glycogen synthase kinase-3 beta (Homo sapiens) (UniProt P49841)", "sequence (P49841 whole entry, looked up)": "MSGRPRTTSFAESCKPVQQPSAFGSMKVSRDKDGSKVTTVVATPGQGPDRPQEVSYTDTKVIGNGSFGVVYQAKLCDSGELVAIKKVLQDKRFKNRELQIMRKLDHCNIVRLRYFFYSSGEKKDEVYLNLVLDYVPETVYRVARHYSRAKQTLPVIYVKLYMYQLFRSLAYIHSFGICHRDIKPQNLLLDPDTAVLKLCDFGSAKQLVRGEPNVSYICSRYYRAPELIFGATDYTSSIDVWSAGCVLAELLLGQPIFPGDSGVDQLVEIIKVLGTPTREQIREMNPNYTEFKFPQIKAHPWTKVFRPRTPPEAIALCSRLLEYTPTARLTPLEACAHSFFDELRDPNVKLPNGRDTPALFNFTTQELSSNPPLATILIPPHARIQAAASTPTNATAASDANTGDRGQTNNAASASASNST", "test": "Inhibition of GSK3beta Ser9 phosphorylation in human K562 cells at 5 to 30 uM after 24 hrs by Western blotting method", "format": "cell-based"}, "K562 [21]": {"tested_on": "K562", "test": "Reduction in CDK2 protein expression in human K562 cells at 5 to 30 uM after 24 hrs by Western blotting method", "format": "functional, cell-based"}, "[22]": {"test": "Cytotoxicity against human HCT116 cells after 48 hrs by SRB assay", "format": "functional, cell-based", "conditions": "HCT-116, 48 h", "how_it_was_run": "as §2"}, "K562 [23]": {"tested_on": "K562", "test": "Induction of cell cycle arrest in human K562 cells assessed as reduction in accumulation at G0/G1 phase after 24 hrs by propidium iodide staining based flow cytometry", "format": "functional"}, "K562 [24]": {"tested_on": "K562", "test": "Induction of cell morphological changes in human K562 cells assessed as nuclear fragmentation at 5 to 30 uM after 24 hrs by Hoechst 33342/propidium iodide staining based inverted fluorescence microscopy", "format": "functional", "how_it_was_run": "(§3)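 Cells treated for 24 h with 5.0–30.0 μM or with 0.5% DMSO, then collected and washed with PBS. Stained with Hoechst 33342 (5.0 μg/mL, 10 min, 37 °C), then with PI (10.0 μg/mL, 10 min, room temperature, dark). Nuclei scored by fluorescence microscopy as condensed/bright, fragmented, or PI-positive.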"}, "K562 [25]": {"tested_on": "K562", "test": "Induction of apoptosis in human K562 cells after 24 hrs by Annexin V-FITC/propidium iodide staining based flow cytometry", "format": "functional, cell-based", "how_it_was_run": "as §1"}, "K562 [26]": {"tested_on": "K562", "test": "Induction of cell morphological changes in human K562 cells assessed as chromatin condensation at 5 to 30 uM after 24 hrs by Hoechst 33342/propidium iodide staining based inverted fluorescence microscopy", "format": "functional", "how_it_was_run": "as §3"}, "K562 [27]": {"tested_on": "K562", "test": "Induction of cell cycle arrest in human K562 cells assessed as accumulation at G2/M phase at 5 uM after 24 hrs by propidium iodide staining based flow cytometry (reference value: 18.96%)", "format": "functional"}, "K562 [28]": {"tested_on": "K562", "test": "Induction of apoptosis in human K562 cells assessed as viable cells level at 15 uM after 24 hrs by Annexin V-FITC/propidium iodide staining based flow cytometry (reference value: 97.64%)", "format": "functional", "how_it_was_run": "as §1"}, "K562 [29]": {"tested_on": "K562", "test": "Induction of apoptosis in human K562 cells assessed as early apoptotic cells level at 5 uM after 48 hrs by Annexin V-FITC/propidium iodide staining based flow cytometry (reference value: 0.24%)", "format": "functional", "how_it_was_run": "as §1"}, "K562 [30]": {"tested_on": "K562", "test": "Induction of apoptosis in human K562 cells assessed as viable cells level at 5 uM after 48 hrs by Annexin V-FITC/propidium iodide staining based flow cytometry (reference value: 99.21%)", "format": "functional", "how_it_was_run": "as §1"}}, "note": "Active and inactive are the calls of the source. The rule behind the calls is not given here."}
{"smiles": "COc1ccc(N2C(=O)/C(=C3/C(=O)Nc4ccccc43)c3ccccc32)cc1", "values": [{"measurement": "Activity", "setting": "K562 [1]", "result": 4.4, "unit": "%"}, {"measurement": "Activity", "setting": "K562 [2]", "result": 20.02, "unit": "%"}, {"measurement": "Activity", "setting": "K562 [3]", "result": 50.88, "unit": "%"}, {"measurement": "Activity", "setting": "K562 [4]", "result": "Dose-dependent effect"}, {"measurement": "Activity", "setting": "K562 [5]", "result": 0, "unit": "%"}, {"measurement": "Activity", "setting": "K562 [6]", "result": 1.68, "unit": "%"}, {"measurement": "Activity", "setting": "K562 [7]", "result": 0.76, "unit": "%"}, {"measurement": "Activity", "setting": "K562 [8]", "result": 37.16, "unit": "%"}, {"measurement": "Activity", "setting": "K562 [9]", "result": 2.45, "unit": "%"}, {"measurement": "Activity", "setting": "K562 [10]", "result": 0.01, "unit": "%"}, {"measurement": "Activity", "setting": "K562 [11]", "result": 1.54, "unit": "%"}, {"measurement": "Activity", "setting": "K562 [12]", "result": 82.42, "unit": "%"}, {"measurement": "Activity", "setting": "K562 [13]", "result": 95.68, "unit": "%"}, {"measurement": "Activity", "setting": "K562 [14]", "result": 0, "unit": "%"}, {"measurement": "Activity", "setting": "K562 [15]", "result": "Dose-dependent effect"}, {"measurement": "Activity", "setting": "K562 [16]", "result": 11.56, "unit": "%"}, {"measurement": "Activity", "setting": "K562 [17]", "result": 42.09, "unit": "%"}, {"measurement": "Activity", "setting": "K562 [18]", "result": 56.34, "unit": "%"}, {"measurement": "IC50", "setting": "L1210", "result": 102, "unit": "µM"}, {"measurement": "Activity", "setting": "K562 [19]", "result": 5.51, "unit": "%"}, {"measurement": "inhibition", "setting": "[20]", "result": "Dose-dependent effect"}, {"measurement": "inhibition", "setting": "K562 [21]", "result": "Dose-dependent effect"}, {"measurement": "IC50", "setting": "[22]", "result": "> 200", "unit": "µM"}, {"measurement": "Activity", "setting": "K562 [23]", "result": "Dose-dependent effect"}, {"measurement": "Activity", "setting": "K562 [24]", "result": "Active"}, {"measurement": "Activity", "setting": "K562 [25]", "result": "Dose-dependent effect"}, {"measurement": "Activity", "setting": "K562 [26]", "result": "Active"}, {"measurement": "Activity", "setting": "K562 [27]", "result": 16.81, "unit": "%"}, {"measurement": "Activity", "setting": "K562 [28]", "result": 90.17, "unit": "%"}, {"measurement": "Activity", "setting": "K562 [29]", "result": 1.46, "unit": "%"}, {"measurement": "Activity", "setting": "K562 [30]", "result": 97.78, "unit": "%"}]}
